{"source": "paper PMC4878412", "about": "(Cancer chemotherapy and pharmacology, 2015)", "key": {"[1]": {"settings": "free RK-33; no method in this paper, no reference given; cited from earlier work"}, "[2]": {"settings": "ref [1]; cited from earlier work"}, "[3]": {"test": "In vivo retention of RK-33 in plasma, liver and lungs 48 h after administration", "settings": "mice, 48 h after intraperitoneal injection of 0.80 mg free RK-33", "how_it_was_run": "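Female athymic NCr-nu/nu mice (4–5 weeks, three animals) got free test compound 0.8 mg i.p. and were killed at 48 h. Blood was drawn intracardially into heparin tubes and spun at 8000 rpm for 5 min. Liver and lungs were weighed and homogenised in 3 volumes cold PBS. Plasma or homogenate (0.1 mL) was extracted with 1 mL chloroform/isopropanol (1:1), shaken 3 min and centrifuged.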"}, "[4]": {"test_system": "DDX3", "settings": "ref [1]; cited from earlier work"}, "[5]": {"settings": "ref [1]; cited from earlier work", "remark": "listed apart in the source"}}, "data": [{"substance": "RK-33", "values": [{"measurement": "Systemic half-life (t½)", "setting": "[1]", "result": 7.3, "unit": "h"}, {"measurement": "Cell cycle effect (in words)", "setting": "[2]", "result": "induce G1 arrest"}, {"measurement": "RK-33 in liver", "setting": "[3]", "result": "< 1", "unit": "µg/mL"}, {"measurement": "RK-33 in lungs", "setting": "[3]", "result": "< 1", "unit": "µg/mL"}, {"measurement": "RK-33 in plasma", "setting": "[3]", "result": "< 1", "unit": "µg/mL"}, {"measurement": "Inhibition of DDX3 (in words)", "setting": "[4]", "result": "effectively inhibits"}, {"measurement": "Toxicity in mice (in words)", "setting": "[5]", "result": "little or no toxicity"}]}]}
